Data reported in ChEMBL document CHEMBL1129932, “Novel naphthalene derivatives as inhibitors of human immunoglobulin E antibody production” (J Med Chem, 1997).

What was measured:
[1] = Inhibitory activity against IgE antibody production in PMBC cells; type: functional, cell-based; settings: Homo sapiens
Method in brief: (§1)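 Human PBMC from healthy donors (final 2×10^6 cells/mL) were cultured in triplicate in RPMI 1640 with 10% FCS, 2 mM glutamine and penicillin/streptomycin. On day 0 they received IL-4 0.1 μg/mL, IL-10 0.2 μg/mL and α-CD40 2 μg/mL, with or without compound. After 14 days, IgE in the medium was measured by ELISA. Suppression (%) = (without − with compound)/without × 100, and IC50 was given for active compounds.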

[2] = In vitro inhibition of IgG antibody production in human PBMC cultured with alpha-CD40, IL-4 and IL-10 at 3 uM concentration […]; type: functional
[3] = In vitro inhibition of IgE antibody production in human PBMC cultured with alpha-CD40, IL-4 and IL-10 at 3 uM concentration; type: functional; method in brief: as §1
[4] = Tested for human PBMC cell viability, cultured with alpha-CD40, IL-4 and IL-10 at 3 uM (a negative number means enhancement of cell viability); type: functional
Method in brief: (§2)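 Viability was read in the same 14-day PBMC cultures (2×10^6 cells/mL, triplicate) with IL-4 0.1 μg/mL, IL-10 0.2 μg/mL and α-CD40 2 μg/mL. After the medium was removed, alamar blue was added for 2 h and fluorescence was read (excitation 530 nm, emission 590 nm). Suppression (%) = (without − with compound)/without × 100.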

[5] = Inhibitory activity against IgG antibody production in PBMC; type: functional; settings: Homo sapiens
Method in brief: (§3)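 Human PBMC from healthy donors (final 2×10^6 cells/mL, triplicate) were cultured in RPMI 1640 with 10% FCS, glutamine and antibiotics. IL-4 (0.1 μg/mL), IL-10 (0.2 μg/mL) and α-CD40 (2 μg/mL) were added on day 0, with or without compound. After 14 days, IgG in the medium was measured by ELISA. Suppression (%) = (level without − level with compound)/level without × 100.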

[6] = In vitro inhibition of IgE antibody production in human PBMC cultured with alpha-CD40, IL-4 and IL-10 at 3 uM concentration (negative means enhancement of antibody biosynthesis); type: functional; method in brief: as §1
Homo sapiens = organism: Homo sapiens; experiment: Compound was tested for inhibition of PGE-2 production by human lung fibroblast WI-38 stimulated with interleukin-1-alpha (IL-1alpha) and [Ca2+] ionophore A-23187; type: functional
Method in brief: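 WI-38 human lung fibroblasts (2×10^5 cells/mL) were grown to confluence over 4 days, then serum-starved overnight in medium with 0.5% BSA. Medium was replaced with 0.5% BSA medium containing IL-1α 10 ng/mL, with or without compound, and incubated overnight at 37 °C. Released PGE2 was measured by ELISA kit.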

[7] = Compound was tested for inhibition of IgE production on human PBMC culture after treating with IL-4, alpha-CD40, IL-10; type: functional; method in brief: as §1
RBL-1 [8] = experiment: Compound was tested for inhibition of LTB4 production by rat basophilic leukemia cells(RBL-1) stimulated with A-23187; type: functional, cell-based
Method in brief: (§4)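 RBL-1 cells were maintained in DMEM with 10% FCS. Cells were preincubated with or without compound for 10 min at 37 °C, then stimulated with A23187 at a final 2 μM for 5 min. The reaction was stopped, and LTB4 in the centrifuged supernatant was measured by ELISA kit.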

[9] = In vitro inhibition of IgE antibody production in human PBMC cultured with alpha-CD40, IL-4 and IL-10 at 3 uM concentration […]; type: functional
[10] = Compound was tested for inhibition of IgE production on human PBMC culture after treating with IL-4, HC; type: functional
Method in brief: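 PBMC at a final 2×10^6 cells/mL were cultured in triplicate in RPMI 1640 with 10% FCS, 2 mM glutamine and penicillin/streptomycin. IL-4 (0.1 μg/mL) and HC (1 μM) were added on day 0, with or without compound. After 14 days, IgE in the medium was measured by ELISA. Suppression (%) = (level without compound − level with compound)/level without compound × 100.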

[11] = In vitro inhibition of IgG antibody production in human PBMC cultured with alpha-CD40, IL-4 and IL-10 at 3 uM concentration; type: functional; method in brief: as §3
[12] = Tested for human PBMC cell viability, cultured with alpha-CD40, IL-4 and IL-10 at 3 uM; type: functional; method in brief: as §2
RBL-1 [13] = experiment: Compound was tested for inhibition of LTB4 production by rat basophilic leukemia cells (RBL-1) stimulated with A-23187; type: functional, cell-based; method in brief: as §4
[14] = Inhibitory activity against IgE antibody production in PBMC; type: functional; settings: Homo sapiens; method in brief: as §1
B-cell line = experiment: Compound was tested for inhibition of IgE production on mouse B cells after treating with IL-4, LPS; type: functional, cell-based
Method in brief: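 B cells came from DBA/2 splenocytes depleted with anti-mouse T cell serum plus rabbit complement, then fractionated by gradient centrifugation. They were cultured in RPMI 1640 with 10% FCS and LPS at a final 2 μg/mL. After 1 day, mouse IL-4 was added at a final 50 ng/mL. Culture continued for 6 days, and IgE in the media was measured by ELISA.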

| Structure (SMILES) | Suppression [2] | Suppression [3] | Cell viability [4] | Suppression [11] | further results |
| --- | --- | --- | --- | --- | --- |
| O=C(Nc1ccccc1C(=O)O)c1ccc(Oc2ccccc2)cc1 | -1.8% | 46% | -1.4 |  | IC50 [1]: 3.28 µM; IC50 [5]: > 10 µM |
| CC(C)(C(=O)Nc1ccccc1C(=O)O)c1ccc(Oc2ccc3ccccc3c2)cc1 | -5.4% |  | -11.3 |  | Suppression [6]: -30.4% |
| O=C(Nc1ccccc1C(=O)O)c1ccc(Oc2ccc3ccccc3c2)cc1 | -16.9% | 64.8% | -7.4 |  | IC50 (Homo sapiens): 10 µM; IC50 [7]: 1.3 µM; IC50 (RBL-1 [8]): 0.4 µM; IC50 [5]: 38 µM |
| O=C(Nc1ccccc1-c1nn[nH]n1)c1ccc(Oc2ccc3ccccc3c2)cc1 | -18.7% |  | -13.6 |  | Suppression [9]: -74.5% |
| O=C(Cc1ccc(Oc2ccc3ccccc3c2)cc1)Nc1ccccc1C(=O)O |  | 86.6% |  | 31.2% | IC50 (Homo sapiens): 10 µM; IC50 [10]: 1.9 µM; IC50 [7]: 0.6 µM; Cell viability [12]: 11.4; IC50 (RBL-1 [13]): 0.7 µM; IC50 [5]: 4.3 µM |
| O=C(Nc1ccccc1C(=O)O)c1ccc(COc2ccc3ccccc3c2)cc1 | -16.1% |  |  |  | IC50 (Homo sapiens): < 1 µM; IC50 [7]: > 3 µM; Suppression [6]: -6.1% |
| O=C(Nc1ccccc1C(=O)O)c1cccc(Oc2ccc3ccccc3c2)c1 | -16% |  | -23.6 |  | Suppression [9]: -26.2% |
| O=C(O)c1cccc(NC(=O)c2ccc(Oc3ccc4ccccc4c3)cc2)c1 |  |  | -14.5 | 2.5% | Suppression [9]: -29.6% |
| O=C(CCc1ccc(Oc2ccc3ccccc3c2)cc1)Nc1ccccc1C(=O)O | -41.2% | 8.5% | -2.9 |  |  |
| Nc1ccccc1NC(=O)c1ccc(Oc2ccc3ccccc3c2)cc1 |  | 31.6% |  | 3.3% | Cell viability [12]: -9.3 |
| NC(=O)c1ccccc1NC(=O)c1ccc(Oc2ccc3ccccc3c2)cc1 |  | 8.6% |  | 10.8% | Cell viability [12]: 7.3 |
| O=C(O)c1ccccc1C(=O)Nc1ccc(Oc2ccc3ccccc3c2)cc1 | -23.1% |  |  |  | Suppression [9]: -11.8%; Cell viability [12]: 1.5 |
| O=C(Nc1ccccc1C(=O)O)c1ccc(Cc2ccc3ccccc3c2)cc1 | -21.1% | 9.5% | -1.1 |  |  |
| O=C(O)c1ccc(Oc2ccc3ccccc3c2)cc1 | -4.8% |  |  |  | Suppression [9]: -4.6% |
| O=C(Nc1ccccc1C(=O)O)c1ccc(Sc2ccc3ccccc3c2)cc1 | -2.8% | 25.8% |  |  |  |
| O=C(Nc1ccccc1C(=O)O)c1ccc(C(=O)c2ccc3ccccc3c2)cc1 |  | 10.3% |  | 5.4% |  |
| O=C(CCCC1CC1/C=C/c1ccc2ccccc2c1)Nc1ccccc1C(=O)O (centres undefined) | -0.5% | 63% | -2.6% |  | IC50 [14]: 1.88 µM; IC50 [5]: > 10 µM |
| CN(C(=O)c1ccc(Oc2ccc3ccccc3c2)cc1)c1ccccc1C(=O)O |  |  | -5.1 | 10.1% | Suppression [9]: -27.7% |
| O=C(Nc1ccccc1C(=O)O)c1ccc(Oc2ccc3ccccc3c2)c([N+](=O)[O-])c1 |  | 93% |  | 36.9% | Cell viability [12]: 19.1 |
| CC(C(=O)Nc1ccccc1C(=O)O)c1ccc(Oc2ccc3ccccc3c2)cc1 (centres undefined) | -15.9% | 8.7% | -2.1 |  |  |
| O=C(Nc1ccccc1C(=O)O)c1ccc(Oc2ccc3cc(O)ccc3c2)cc1 | -8.7% | 76.6% |  |  | IC50 [14]: 1.2 µM; Cell viability [12]: 5.2; IC50 [5]: > 10 µM |
| O=C(Nc1ccccc1C(=O)O)c1ccc(Oc2cccc3ccccc23)cc1 |  | 96.9% | -6.5 | 64.7% | IC50 [14]: 1.57 µM; IC50 [5]: 2.32 µM |
| O=C(O)c1ccccc1NCc1ccc(Oc2ccc3ccccc3c2)cc1 | -4.5% | 21.9% | -1.7 |  |  |
| O=C(Cc1ccc(Oc2ccc3cc(OCc4ccccc4)ccc3c2)cc1)Nc1ccccc1C(=O)O |  | 95.1% |  | 91.7% | IC50 (B-cell line): 0.012 µM; IC50 [7]: 0.0083 µM; Cell viability [12]: 58.2; IC50 (RBL-1 [13]): 1.2 µM; IC50 [5]: 0.042 µM |
| O=C(O)c1ccc(NC(=O)c2ccc(Oc3ccc4ccccc4c3)cc2)cc1 |  |  | -16.1 | 24.4% | Suppression [9]: 6.4% |
